Experimental findings from ChEMBL document CHEMBL4130552, “Design, synthesis and biological evaluation of novel benzimidazole amidines as potent multi-target inhibitors for the treatment of non-small cell lung cancer” (Eur J Med Chem, 2018) are described below.

Assay [1] relates to A549. The experiment in a line: Antiproliferative activity against human A549 cells after 72 hrs by MTT assay. It is filed as functional, cell-based. Conditions: A549, 72 h. The procedure, abridged: (§1)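 Cells seeded at 5000/well on day 0 in medium with 10% FBS, 2 mM L-glutamine, penicillin/streptomycin, 37 °C, 5% CO2. Compounds added at five 10-fold dilutions with DMSO ≤0.1%, then 72 h exposure. MTT absorbance converted to percentage growth versus untreated wells. IC50 by linear regression between bracketing concentrations. Quadruplicate points, three independent experiments.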
For orientation: Formazan colour is commonly taken as a measure of viable cells.

The subject of the next assay is WI-38. Kind of assay: Antiproliferative activity against human WI38 cells after 72 hrs by MTT assay. It is filed as cell-based. Conditions: WI-38, 72 h. The method, boiled down:
as §1

A further assay deals with CFPAC-1. The experiment in a line: Antiproliferative activity against human CFPAC-1 cells after 72 hrs by MTT assay. Type of assay: functional, cell-based. Conditions: CFPAC-1, 72 h. The procedure, abridged: as §1
A further assay has as its system SW-620. The experiment in a line: Antiproliferative activity against human SW620 cells after 72 hrs by MTT assay. Type of assay: functional, cell-based. Conditions: SW-620, 72 h. The procedure, abridged:
as §1

The test system of a further assay is HeLa. The experiment in a line: Antiproliferative activity against human HeLa cells after 72 hrs by MTT assay. Type of assay: functional, cell-based. The method, boiled down: as §1
In assay [2] the test system is A549. Kind of assay: Downregulation of PDE5 protein expression in human A549 cells at 2 times antiproliferative IC50 after 48 hrs by Western blot method. Type of assay: functional, cell-based. The procedure, abridged:
(§2)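 Lysis in RIPA buffer (20 mM Tris-HCl pH 7.5, 150 mM NaCl, EDTA, EGTA, 1% NP-40, 1% deoxycholate, protease inhibitors). Blocking 1 h in 4% BSA/TBST, primary antibody overnight at 4 °C, HRP secondary 1 h, chemiluminescence. Densitometry normalised to alpha-tubulin; two independent experiments.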
(Immunoblotting shows a protein as a band on a membrane.)

Assay [3] concerns the target T1, MAP kinase p38 (Homo sapiens, UniProt O15264+Q15759+Q16539+P53778). The experiment in a line: Inhibition of p38 phosphorylation at Thr180/Tyr182 residues in human A549 cells at 2 times antiproliferative IC50 after 48 hrs by Western blot method. It is filed as cell-based. The procedure, abridged: as §2
The test system of assay [4] is A549. The experiment in a line: Induction of apoptosis in human A549 cells assessed as late apoptotic cells at 2 times antiproliferative IC50 after 48 hrs by Annexin V-FITC/propidium iodide staining based fluorescence microscopic method (reference value: 0%). Type of assay: functional.
The subject of assay [5] is A549. The experiment in a line: Induction of apoptosis in human A549 cells assessed as viable cells at 2 times antiproliferative IC50 after 48 hrs by Annexin V-FITC/propidium iodide staining based fluorescence microscopic method (reference value: 99.48%). It is filed as functional.
The subject of assay [6] is A549. The experiment in a line: Downregulation of TGM2 protein expression in human A549 cells at 2 times antiproliferative IC50 after 48 hrs by Western blot method. Type of assay: functional, cell-based. The method, boiled down:
as §2

In assay [7] the test system is A549. Kind of assay: Downregulation of CDK9/CyclinT1 protein expression in human A549 cells at 2 times antiproliferative IC50 after 48 hrs by Western blot method. It is filed as functional, cell-based. The procedure, abridged: as §2
Assay [8] has as its system A549. The experiment in a line: Induction of apoptosis in human A549 cells assessed as early apoptotic cells at 2 times antiproliferative IC50 after 48 hrs by Annexin V-FITC/propidium iodide staining based fluorescence microscopic method (reference value: 0.52%). Type of assay: functional.
The test system of assay [9] is A549. Kind of assay: Induction of apoptosis in human A549 cells assessed as necrotic cells at 2 times antiproliferative IC50 after 48 hrs by Annexin V-FITC/propidium iodide staining based fluorescence microscopic method (reference value: 0%). Type of assay: functional.
Assay [10] has as its target Cellular tumor antigen p53 (Homo sapiens) (UniProt P04637). The experiment in a line: Inhibition of p53 phosphorylation at Ser-15 residue in human A549 cells at 2 times antiproliferative IC50 after 48 hrs by Western blot method. It is filed as cell-based. The procedure, abridged:
as §2

Assay [11] concerns the target T1, MAP kinase p38. Kind of assay: Inhibition of MAPK p38 (unknown origin). It is filed as protein assay.

Active and inactive are the calls of the source. No cut-off for these calls is given here.

Cellular tumor antigen p53 (Homo sapiens), sequence (P04637 whole entry, looked up): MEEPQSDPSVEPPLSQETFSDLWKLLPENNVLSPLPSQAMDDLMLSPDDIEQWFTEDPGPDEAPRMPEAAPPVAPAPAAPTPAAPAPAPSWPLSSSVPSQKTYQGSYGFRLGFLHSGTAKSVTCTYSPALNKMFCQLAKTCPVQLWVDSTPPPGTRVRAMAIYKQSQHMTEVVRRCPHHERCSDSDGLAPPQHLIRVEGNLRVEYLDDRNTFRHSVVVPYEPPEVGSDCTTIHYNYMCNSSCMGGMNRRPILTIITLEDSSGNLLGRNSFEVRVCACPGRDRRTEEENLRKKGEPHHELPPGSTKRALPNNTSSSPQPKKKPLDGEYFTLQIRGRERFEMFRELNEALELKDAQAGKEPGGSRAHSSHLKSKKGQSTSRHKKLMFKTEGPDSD

In the case of `CC(C)NC(=N)c1ccc2[nH]c(-c3cn(-c4ccc(Cl)cc4)nn3)nc2c1`, the IC50 (in general, the concentration that inhibits the measured activity by half) in the assay on A549 [1] is 27.1 µM; in the assay with WI-38 it was 6.85 µM; with CFPAC-1, 16 µM; in the assay with SW-620, 32.5 µM; with HeLa, 0.85 µM.
The like results for `c1ccc(-n2cc(COc3ccc(-c4nc5cc(C6=NCCN6)ccc5[nH]4)cc3)nn2)cc1` were, in that order, 49.7 µM, 0.1 µM, 26.2 µM, 29.6 µM and 7.78 µM.
The like results for `N=C(N)c1ccc2[nH]c(-c3ccc(OCc4cn(-c5ccccc5)nn4)cc3)nc2c1` were, in that order, 53.3 µM, 8.08 µM, 29.9 µM, 31.5 µM and 18.8 µM.
As to `Cl.c1ccc(Cn2cc(COc3ccc(-c4nc5cc(C6=NCCN6)ccc5[nH]4)cc3)nn2)cc1`, the result in the assay on A549 [2], in the assay with A549 [6] and with A549 [7] was Active. Further, the inhibition entry (on MAP kinase p38 [3]; in assay [10]) was “Active” each time. Moreover, the Activity worked out at 16.37% with A549 [4], 49.71% with A549 [5], 27.49% with A549 [8] and 6.43% in the assay on A549 [9]. For the same molecule, the IC50 with A549 [1] was 0.07 µM; in the assay with WI-38 it was 6.89 µM; with CFPAC-1, 29.2 µM; in the assay with SW-620, 28.1 µM; with HeLa it was 6.67 µM.
For the molecule `CC(C)NC(=N)c1ccc2[nH]c(-c3ccc(OCc4cn(-c5ccc(C(F)(F)F)cc5)nn4)cc3)nc2c1`, the IC50 with A549 [1] was 85.8 µM; in the assay on WI-38 it was 0.32 µM; in the assay on CFPAC-1, over 100 µM; in the assay with SW-620, 50.1 µM; in the assay with HeLa it was 13.7 µM.
On to `O=c1[nH]cc(F)c(=O)[nH]1` [FLUOROURACIL], for which the IC50 with A549 [1] came to 2.8 µM.
Consider `N=C(N)c1ccc2[nH]c(-c3ccc(OCc4cn(-c5ccc(C(F)(F)F)cc5)nn4)cc3)nc2c1`, for which the IC50 with A549 [1] turned out to be 0.84 µM; in the assay with WI-38, 0.52 µM; in the assay with CFPAC-1, 2.09 µM; in the assay with SW-620, 0.36 µM; with HeLa, 0.32 µM.
In turn, `Cc1ccc(-n2nc(C(C)(C)C)cc2NC(=O)Nc2nc(CCOCc3ccncc3)cs2)cc1` showed an IC50 against MAP kinase p38 [11] of 0.586 µM.
As to `N=C(N)c1ccc2[nH]c(-c3ccc(OCc4cn(-c5ccc(F)cc5)nn4)cc3)nc2c1`, the IC50 in the assay on A549 [1] was 81 µM; in the assay on WI-38, 0.7 µM; in the assay on CFPAC-1, over 100 µM; in the assay with SW-620, 37.9 µM; in the assay with HeLa it was 7.39 µM.
The like results for `Clc1ccc(-n2cc(COc3ccc(-c4nc5ccc(Cl)cc5[nH]4)cc3)nn2)cc1` were, in that order, 2.91 µM, 1.52 µM, 3.74 µM, 4.28 µM and 3.54 µM.
For `N=C(N)c1ccc2[nH]c(-c3ccc(OCc4cn(-c5ccc(Cl)cc5)nn4)cc3)nc2c1`, the IC50 was 0.05 µM in the assay on A549 [1]; 5.03 µM with WI-38; 18.5 µM with CFPAC-1; 7.57 µM in the assay with SW-620; 0.8 µM in the assay on HeLa.
The like results for `CC(C)NC(=N)c1ccc2[nH]c(-c3ccc(OCc4cn(-c5ccc(F)cc5)nn4)cc3)nc2c1` were, in that order, 8.37 µM, 0.66 µM, 0.71 µM, 37.9 µM and 0.59 µM.
For `CC(C)NC(=N)c1ccc2[nH]c(-c3ccc(OCc4cn(-c5ccc(I)cc5)nn4)cc3)nc2c1` the same measures were 0.08 µM, 0.2 µM, 5.13 µM, 0.69 µM and 0.51 µM.
As to `Brc1ccc(-c2c[nH]c([C@@H]3Cc4ccccc4CN3)n2)cc1`, the IC50 against MAP kinase p38 [11] was found to be 1.9 µM.
For `CC(C)NC(=N)c1ccc2[nH]c(-c3ccc(OCc4cn(-c5ccc(Cl)cc5)nn4)cc3)nc2c1.Cl`, the outcome in the assay with A549 [2], in the assay on A549 [6] and with A549 [7] was inactive. Besides, the inhibition entry (at MAP kinase p38 [3]; in assay [10]) was “Active” each time. For the same molecule, the Activity in the assay with A549 [4] was found to be 40%; in the assay with A549 [5], 28.89%; in the assay with A549 [8] it was 28.33%; with A549 [9], 2.78%. The IC50 was 0.05 µM with A549 [1]; 8.04 µM in the assay on WI-38; over 100 µM with CFPAC-1; 48.7 µM in the assay on SW-620; 17.5 µM in the assay with HeLa.
With `Clc1ccc(-n2cc(COc3ccc(-c4nc5ccccc5[nH]4)cc3)nn2)cc1`, the IC50 in the assay with A549 [1] was 7.96 µM; in the assay on WI-38 it was 1.11 µM; in the assay with CFPAC-1 it was over 100 µM; with SW-620, 99.3 µM; in the assay with HeLa it was over 100 µM.
Regarding `FC(F)(F)c1ccc(-n2cc(COc3ccc(-c4nc5cc(C6=NCCN6)ccc5[nH]4)cc3)nn2)cc1`, the IC50 in the assay on A549 [1] came out at 0.59 µM; in the assay with WI-38 it was 0.69 µM; in the assay on CFPAC-1 it was 0.65 µM; with SW-620, 6.35 µM; in the assay with HeLa it was 2.69 µM.
For `N=C(N)c1ccc2[nH]c(-c3ccc(OCc4cn(Cc5ccccc5)nn4)cc3)nc2c1` the same measures were 9.47 µM, 0.89 µM, 34.4 µM, 30.9 µM and 13.7 µM.
Regarding `Clc1ccc(-n2cc(COc3ccc(-c4nc5cc(C6=NCCN6)ccc5[nH]4)cc3)nn2)cc1`, the IC50 in the assay with A549 [1] was 0.06 µM; in the assay on WI-38, 2.24 µM; in the assay with CFPAC-1, 16.9 µM; in the assay on SW-620 it was 3.65 µM; in the assay on HeLa it was 0.22 µM.
For `N=C(N)c1ccc2[nH]c(-c3ccc(OCc4cn(-c5ccc(I)cc5)nn4)cc3)nc2c1` the same measures were 0.45 µM, 0.62 µM, 21.5 µM, 0.95 µM and 6.45 µM.
As to `CC(C)NC(=N)c1ccc2[nH]c(CCc3cn(-c4ccc(Cl)cc4)nn3)nc2c1`, the IC50 was determined as 33.4 µM in the assay on A549 [1]; 3.71 µM in the assay with WI-38; 36.1 µM with CFPAC-1; 56.8 µM with SW-620; 3.11 µM with HeLa.
The like results for `CC(C)NC(=N)c1ccc2[nH]c(-c3ccc(OCc4cn(-c5ccccc5)nn4)cc3)nc2c1` were, in that order, over 100 µM, 0.99 µM, over 100 µM, 62.1 µM and 16.6 µM.
Turning to `Clc1ccc(-n2cc(-c3nc4cc(C5=NCCN5)ccc4[nH]3)nn2)cc1`, the IC50 in the assay with A549 [1] amounted to 3.86 µM; with WI-38, 2.72 µM; in the assay with CFPAC-1 it was 0.83 µM; in the assay on SW-620, 1.67 µM; in the assay on HeLa it was 0.69 µM.
The like results for `CC(C)NC(=N)c1ccc2[nH]c(-c3ccc(OCc4cn(Cc5ccc(Cl)cc5)nn4)cc3)nc2c1` were, in that order, 4.98 µM, 0.7 µM, over 100 µM, 36.5 µM and over 100 µM.
The like results for `Fc1ccc(-n2cc(COc3ccc(-c4nc5cc(C6=NCCN6)ccc5[nH]4)cc3)nn2)cc1` were, in that order, over 100 µM, 0.09 µM, over 100 µM, 2.31 µM and 0.98 µM.
The like results for `CC(C)NC(=N)c1ccc2[nH]c(-c3ccc(OCc4cn(Cc5ccccc5)nn4)cc3)nc2c1` were, in that order, 6.18 µM, 65.4 µM, over 100 µM, 58.6 µM and 8.8 µM.
For the molecule `Ic1ccc(-n2cc(COc3ccc(-c4nc5cc(C6=NCCN6)ccc5[nH]4)cc3)nn2)cc1`, the IC50 with A549 [1] is over 100 µM; in the assay with WI-38, 0.22 µM; in the assay with CFPAC-1, 0.86 µM; with SW-620, 0.37 µM; in the assay on HeLa, 0.42 µM.
